Hits are enriched below; roughly 2.5% of the tested compounds scored in any of these assays.
TbHK1 inh = blocks Trypanosoma brucei hexokinase 1 activity; recombinant TbHK1, G6PDH-coupled NADH A340; inhibition, % at 10 µM; actives 0.11% (n = 220,000);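 active = inhibition of 50% or more in the single-dose primary screen; inactive = inhibition below 50%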
HKDC1 inhibitor = HKDC1 (human) hexokinase inhibition; Q2TB90; recombinant HKDC1, G6PDH/diaphorase resazurin coupled fluorescence; inhibition, % at 20 µM; actives 0.16% (n = 340,000); AID 493160;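 active = inhibition above about 35% when tested at 20 µM, limit read from the data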;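 also: plate controls were DMSO wells with enzyme for no effect and DMSO wells lacking enzyme for full effect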
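Assay system: in-house recombinant HK5 (HKDC1) enzyme. Input: HKDC1 at 5 µg/mL. Medium: Tris pH 8.0 buffer with MgCl2, Tween-20, BSA, BME. Dosing: single 20 µM dose. Schedule: 90 min reaction incubation at room temperature, dark. Signal: resazurin-to-resorufin fluorescence via G6PDH and diaphorase coupling, 525/613 nm. Controls: DMSO-enzyme wells negative, buffer-substituted wells positive.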
PfG6PD inh = PfG6PD (Plasmodium falciparum) enzyme inhibition. PfGluPho enzyme, NADPH resazurin-diaphorase fluorescence. inhibition, % at 20 µM. actives 0.78% (n = 350,000);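 active = inhibition reaching at least a set limit at 20 µM in the primary screen, cut at about 59% in these data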;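 also: 0% = DMSO wells with substrate and 100% = DMSO wells lacking glucose-6-phosphate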
EP2 modulator = EP2 receptor (human) modulation | induction, % at 25 µM | actives 0.83% (n = 260,000) | P43116 | EP2-expressing cells, cAMP HTRF FRET, PGE2 co-stimulation;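 active = compounds whose cAMP rise, as percent of the full-agonist control response, exceeds 60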;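 also: rat C6 glioma line stably carrying human EP2 under a CMV promoter; the protocol text gives 20 µM as final concentration; 100% = response of wells given 1 µM PGE2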
Target sequence (P43116 whole entry, looked up): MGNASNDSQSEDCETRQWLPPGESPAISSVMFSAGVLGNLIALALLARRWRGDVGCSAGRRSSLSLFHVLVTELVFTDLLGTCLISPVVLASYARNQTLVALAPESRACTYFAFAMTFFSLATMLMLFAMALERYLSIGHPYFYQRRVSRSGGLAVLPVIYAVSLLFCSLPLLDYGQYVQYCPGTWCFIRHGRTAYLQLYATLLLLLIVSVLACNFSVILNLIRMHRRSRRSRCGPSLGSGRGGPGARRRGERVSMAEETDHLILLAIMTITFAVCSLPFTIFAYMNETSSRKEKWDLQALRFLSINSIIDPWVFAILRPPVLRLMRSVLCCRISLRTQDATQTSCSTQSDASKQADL
PHOSPHO1 inh = blocks human PHOSPHO1 phosphatase activity. Q8TCT1. recombinant PHOSPHO1, absorbance phosphatase assay. inhibition, % at 13.3 µM. actives 1.1% (n = 290,000); in the data active = inhibition above about 60%
Target sequence (Q8TCT1 whole entry, looked up): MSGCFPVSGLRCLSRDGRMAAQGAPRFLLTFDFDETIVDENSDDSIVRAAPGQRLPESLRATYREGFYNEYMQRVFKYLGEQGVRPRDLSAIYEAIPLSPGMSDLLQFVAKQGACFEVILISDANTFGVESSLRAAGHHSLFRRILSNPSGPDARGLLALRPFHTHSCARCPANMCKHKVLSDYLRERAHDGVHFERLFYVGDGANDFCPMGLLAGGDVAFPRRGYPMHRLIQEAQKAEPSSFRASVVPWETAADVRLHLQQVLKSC
PGE2 EP2 inh = inhibitors of human EP2 prostaglandin E2 receptor; P43116; C6 glioma cells expressing human EP2, cAMP TR-FRET; cells stimulated with saturating PGE2; inhibition, % at 25 µM; actives 0.52% (n = 260,000); AID 1422;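 active = percent inhibition above 40 after rounding to a whole number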;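 also: rat C6 glioma host cells with rolipram phosphodiesterase inhibitor present; the protocol text gives 20 µM as final concentration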
EP2 confirm = EP2 receptor cAMP induction, counter-screens negative | C6 glioma EP2 cells, cAMP HTRF induction; plus low (about EC15) PGE2 agonist | actives 47% (n = 1,300) | calls only at 20 µM (by protocol) | AID 1080 | shares compounds with EP2 modulator;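 active = cAMP induction above 50% in the main assay while under 30% in all four parallel counter assays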;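 also: rat C6 glioma cells stably expressing human EP2 receptor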
The depositor's hits bear a star; i = inactive; nt = not tested or not shown; + = active, no number.

SMILES	TbHK1 inh	HKDC1 inhibitor	PfG6PD inh	EP2 modulator	PHOSPHO1 inh	PGE2 EP2 inh	EP2 confirm
C/C(=N\N=C(c1ccccc1)c1ccccc1)c1ccco1	-3.5	5.4	1.2	81.3*	19.2	7.0	+
COc1cccc(-c2nc3ccccc3s2)c1O	-15.6	3.0	22.1	-59.4	24.5	15.8	nt
COc1ccc(-c2noc(-c3ccccc3-c3ccccc3)n2)cc1OC	6.0	1.8	13.9	77.2*	-13.9	nt	+
O=[N+]([O-])c1ccccc1/C=N/n1c(-c2cccnc2)n[nH]c1=S	-1.6	-3.3	37.0	11.2	7.1	3.8	nt
Cc1ccc(C)c(-n2c(N)c(C(N)=O)sc2=S)c1	-21.1	0.0	4.3	9.6	nt	3.0	nt
CCOC(=O)c1ccc2nc(C)c3c(c2c1)OC(C)C3 (stereo not given)	-4.8	-2.8	-4.6	6.1	-0.6	14.4	nt
CCCC(=O)O[C@H]1C[C@@H](C)N(C(=O)c2ccccc2)c2ccc(C)cc21	0.9	1.5	-17.6	76.2*	1.4	5.8	i
O=C(CN1CCN(Cc2ccccc2)CC1)Nc1ccc2c(c1)OCCO2	nt	nt	nt	-25.2	nt	5.6	nt
COc1ccc2c(c1)C(C)=CC(C)(C)N2S(=O)(=O)c1ccc(NC(C)=O)cc1	nt	2.7	-11.1	nt	39.5	nt	nt
Cc1ccnc(SCC(=O)n2c3c(c4ccccc42)CC(C)CC3)n1 (stereo not given)	-4.8	2.1	29.1	74.2*	51.3	-7.4	+
CC(C)N1CCN(C2CCCCCC2)CC1	nt	nt	nt	8.5	nt	6.9	nt
Cc1cccc(NC(=O)CSc2nc3sc4c(c3c(=O)n2C)CCCC4)c1C	nt	nt	nt	-47.0	nt	7.5	nt
CCCC(=O)N1CCCC(c2nc(-c3cccs3)no2)C1 (stereo not given)	-6.0	-9.8	11.0	75.8*	-45.0	11.5	i
Cc1ccc(NC(=O)CN2CCC(n3nnc4cc(C(F)(F)F)ccc43)CC2)c(Br)c1	nt	nt	nt	6.7	nt	7.5	nt
Cc1cc(O)c(C=O)c2c1C(=O)Oc1c(COC(=O)/C=C/C(=O)O)c(O)c(C(=O)O)c(C)c1O2	nt	nt	nt	62.9*	nt	9.5	+
Cc1ccc(S(=O)(=O)n2c3ccc(Cl)cc3c3nc(C)sc32)cc1	-4.5	-5.8	24.5	89.9*	-17.3	3.5	+
Cc1ccc(S(=O)(=O)c2c(C)cc(C)nc2N2CCOCC2)cc1	-0.2	12.2	-2.8	-5.2	28.5	8.6	nt
CCOc1cc(C(=O)CCC(=O)OCC(=O)Nc2ccc(F)cc2)ccc1O	nt	0.3	4.1	nt	nt	nt	nt
Cc1ccccc1C(C(=O)NC1CCCC1)N(Cc1ccco1)C(=O)Cn1nnc2ccccc21 (stereo not given)	nt	nt	nt	10.0	nt	12.6	nt
CCN(CC)c1nc(C#N)nc(N(CC)CC)n1	-1.1	11.4	-27.9	65.1*	11.3	nt	i
COc1ccc(C2(NC(=O)c3c(-c4ccncc4)noc3C)CCCC2)cc1	nt	nt	nt	15.8	nt	2.4	nt
Cc1ccc(O)c(N=Cc2cc(Cc3ccccc3)cc([N+](=O)[O-])c2O)c1	2.8	17.3	44.6	68.6*	48.4	5.6	i
C=CCn1c(CCc2cc(C(C)(C)C)c(O)c(C(C)(C)C)c2)n[nH]c1=S	4.1	3.2	28.1	58.1	-102.8	6.6	i
COc1c(O)cc2oc3cc(O)c(CC=C(C)C)c(O)c3c(=O)c2c1CC=C(C)C	nt	nt	nt	51.1	nt	16.3	i
Oc1ccc2ccccc2c1Cc1c(O)ccc2ccccc12	nt	nt	nt	69.6*	nt	12.0	i
SMILES	TbHK1 inh	HKDC1 inhibitor	PfG6PD inh	EP2 modulator	PHOSPHO1 inh	PGE2 EP2 inh	EP2 confirm
Cc1ccc(C(=O)C2=C(O)C(=O)N(CCCn3ccnc3)C2c2ccc(OC(C)C)cc2)o1 (stereo not given)	-14.6	6.0	-13.5	65.1*	12.8	13.4	i
Oc1ccc(/C=N/N2CCN(C3c4ccccc4-c4ccccc43)CC2)cc1	5.8	-7.0	-17.9	9.5	1.0	13.8	nt
CCSc1cc(N2CCOCC2)nc(-c2ccccc2)n1	3.5	-16.6	8.5	65.1*	-1.0	4.4	+
CCC(CN1CCN(C)CC1)NC(=O)C1(c2ccc(F)cc2)CC1 (stereo not given)	nt	nt	nt	-5.4	nt	8.2	nt
Cc1ccc(S(=O)(=O)c2c(C)cc(C)nc2N2CCCCC2)cc1	1.2	15.4	16.3	69.6*	16.1	7.9	+
CC(=O)N1c2ccccc2C(C)CC12CCCCC2 (stereo not given)	1.1	-1.2	24.4	93.4*	-4.2	8.2	+
NC(=O)N[C@H](CC(=O)O)C(=O)O	nt	nt	nt	-23.6	nt	12.4	nt
Cc1ccc(CSC2=NCCN2S(=O)(=O)c2ccc(C)cc2)cc1	nt	nt	14.9	nt	nt	nt	nt
COc1ccc2c(c1)C(C)=CC(C)(C)N2S(=O)(=O)c1ccc(Br)cc1	13.6	14.3	-16.7	68.8*	28.8	5.7	+
O=C(Nc1cc(S(=O)(=O)N2CCOCC2)ccc1N1CCCC1)c1ccccc1F	nt	nt	0.5	nt	nt	nt	nt
O=C(CCCN1C(=O)/C(=C\c2ccccc2)SC1=S)Nc1cccc(C(=O)O)c1	nt	12.5	-36.2	nt	3.0	nt	nt
Cc1ccccc1-n1c(-c2ccncc2)n[nH]c1=S	nt	-6.2	24.6	19.3	-32.1	3.9	nt
OC1(c2ccc(Br)cc2)CN(c2ccccc2)C2=[N+]1CCS2 (stereo not given)	1.9	-1.5	2.0	75.0*	3.5	14.0	+
CCCCCc1ccc(-c2ccc(=O)[nH]n2)cc1	2.1	-1.2	12.7	89.4*	7.5	nt	i
COc1ccccc1NC(=O)NC1CC2CCCC(C1)N2Cc1cccs1 (stereo not given)	nt	nt	nt	-78.6	nt	25.9	nt
Cc1ccc2c(-c3csc(N)n3)c(C)[nH]c2c1	nt	nt	nt	-79.5	nt	6.4	nt
O=C(c1cccc(C(F)(F)F)c1)N1CCC(O)(c2ccccn2)CC1	nt	nt	nt	-73.6	nt	nt	nt
CC(C)Cc1nc(N2CCCCC2)c(C#N)c2c1CCC2	-0.2	1.0	-14.7	88.6*	20.8	16.9	i
COCCn1c(SC(C(=O)Nc2cc(C)ccc2OC)c2ccccc2)nnc1-c1ccc(Cl)cc1 (stereo not given)	-5.3	-16.2	-12.0	55.1	62.7*	7.6	i
O=C(O)c1cc(C(=O)O)cc(N2C(=O)c3ccccc3C2=O)c1	nt	nt	nt	86.9*	nt	7.7	+
Cc1ccc2[nH]c(=O)c(C(c3nnnn3C3CCCC3)N3c4ccccc4CC3C)cc2c1 (stereo not given)	nt	nt	nt	55.3	nt	16.2	nt
COc1ccc2cc(CN(Cc3nnnn3C3CCCC3)C3CCCCC3)c(=O)[nH]c2c1	nt	nt	nt	43.5	nt	8.4	nt
COc1ccc2[nH]c3nc(SCC(=O)NC(C)C)nnc3c2c1	nt	nt	nt	4.2	nt	7.6	nt
OC1(c2ccc(Cl)cc2)CN(c2ccccc2)C2=[N+]1CCS2 (stereo not given)	2.1	0.1	7.8	67.8*	3.5	4.4	+
CSc1nnc(-c2cc3c(s2)-c2ccccc2CC3)o1	-13.9	2.2	21.4	75.9*	-14.0	9.8	+
C=CCc1cccc(/C=N/c2nc3ccccc3n2CC)c1O	-9.3	3.9	6.1	84.1*	18.0	2.2	i

Screening results: PubChem, several laboratories
